# Assay outcomes: PubChem, Sanford-Burnham Center for Chemical Genomics
# HKDC1 activator: increases human hexokinase HKDC1 activity; AID 493187; activity change, negative = activation, % at 20 µM; recombinant HKDC1, G6PDH/diaphorase resazurin fluorescence; hits give low values; actives 0.056% (n = 340,000); Q2TB90;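 active = activation of 40% or more at 20 µM, a change of -40% or lower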
#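 Material – in-house human HKDC1 enzyme, G6PDH and diaphorase coupling enzymes · Input – HKDC1 at 5 µg/mL final · Buffer or medium – pH 8.0 Tris with MgCl2 · Dosing – single compound dose of 20 µM, 1% DMSO final · Incubation – 90 min, room temperature · Technique – resorufin fluorescence from 100 µM resazurin, NADP 1 mM, Ex 525/Em 613 nm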
# * = called active by the depositor. Only a sample is shown.
SMILES,HKDC1 activator
Cc1ccc(Sc2ccc(/C=C3/C(=O)NN(c4ccccc4)C3=O)o2)cc1,35
COc1cc(NS(=O)(=O)c2ccc(NC(=O)c3ccc(F)cc3)cc2)ncn1,-59*
COc1ccc2[nH]c(=O)c(CN(C3CCCCC3)C(c3nnnn3Cc3ccco3)C(C)C)cc2c1 (centres undefined),37
COC(=O)CCC(=O)OC1(C)C(=O)C2=CN(Cc3ccc4c(c3)OCO4)C(c3ccc(OC)cc3)=CC2=C(Br)C1=O (centres undefined),40
COc1cc(NC(=O)c2cnc(N)s2)cc(C(=O)Nc2cccc(C(F)(F)F)c2)c1,59
CCOc1ccc(CCNC(=O)c2ccc3c(=O)[nH]c4c(C(=O)NC(C)C)sc(=S)n4c3c2)cc1,41
O=S(=O)(O)c1ccc(O)c2cc(Nc3ccccc3)ccc12,65
CCOC(=O)Cn1c2ccc(F)cc2c2nc(C)sc21,-62*
COc1cccc(-n2c(N)c(C(=O)Nc3c(C)n(C)n(-c4ccccc4)c3=O)c3nc4ccccc4nc32)c1,36
CCOC(=O)N1CCN(c2cc(NCCC(=O)O)c3c4c(onc24)-c2ccccc2C3=O)CC1,37
S=C(NN=C(c1ccccc1)c1ccccn1)N(Cc1ccccn1)Cc1ccccn1,-46*
COc1cc(N=c2ssnc2Cl)cc(OC)c1,-51*
O=C(NCCC(=O)N1CCCC(C(F)(F)F)C1)c1ccc(Br)cc1 (centres undefined),36
Cc1onc(-c2ccccc2)c1C(=O)NNC(=S)NC(=O)c1ccc(Br)cc1,-51*
COc1cc(N=c2ssnc2Cl)c(OC)cc1Cl,-46*
CCCc1nc2oc3c(NCC4CCCO4)ncnc3c2c2c1COC(C)(C)C2 (centres undefined),35
CCCc1nc2oc3c(OC)ncnc3c2c2c1COC(C)(C)C2,37
COc1ccc(CN2CCn3nc(C(=O)NC(C)C)cc3C2=O)cc1,-75*
O=C(Nc1ccc(Nc2ccncc2)cc1)c1ccc(Nc2ccnc3ccc([N+](=O)[O-])cc23)cc1,44
O=C(Nc1ccc2nc(-c3ccco3)c(-c3ccco3)nc2c1)N1CCN(c2ccccn2)CC1,57
CCCCNC(=O)c1sc(=S)n2c1[nH]c(=O)c1ccc(C(=O)NCCc3ccc(OC)c(OC)c3)cc12,48
O=S(=O)(Nc1ccc(O)c2ccccc12)c1cccs1,51
CCc1nn2c(=O)cc(COc3ccc(/C=C4\C(=N)N5N=C(C)SC5=NC4=O)cc3)nc2s1,58
O=c1[nH]c(=O)c2nc3c4ccccc4c4ccccc4c3nc2[nH]1,37
COc1cc(N(C)C)ccc1C=c1c2ccccc2n2c1cc(-c1ccccc1)[n+]2C,41
SMILES,HKDC1 activator
O=C1NN(c2ccc(F)c(Cl)c2)C(=O)/C1=C\c1cccc(OC(=O)c2cccs2)c1,44
Cc1oc2c(c1C(=O)c1ccc(Cl)cc1)C(=O)C(=O)c1ccccc1-2,55
Cc1ccc(/C=C/C(=O)c2ccc([N+](=O)[O-])o2)cc1,46
Cc1cc([N+](=O)[O-])nn1CC(=O)N/N=C/c1ccc(O)cc1O,-49*
c1ccc2oc(C3=NNC(=NC4CC4)SC3)cc2c1,-47*
O=[N+]([O-])c1ccc(-c2csc(N/N=C/c3cccnc3)n2)cc1,36
CC(=O)NC1C(=O)N(CCN2CCOCC2)c2ccc(F)cc21 (centres undefined),79
CC(C)c1nc2oc3c(NCCO)ncnc3c2c2c1COC(C)(C)C2,46
O=C(O)c1ccc(S(=O)(=O)/N=C2\C=C(Nc3ccccc3F)C(=O)c3ccccc32)cc1,81
O=C(CN1C(=O)/C(=C2\SC(=S)N(CCS(=O)(=O)O)C2=O)c2ccccc21)Nc1cccc(Br)c1,58
O=S(=O)(CCSc1nc2ccccc2s1)c1nc2ccccc2s1,39
Cc1cc2cc(CCNC(=O)c3cccc([N+](=O)[O-])c3)c(=O)[nH]c2cc1C,40
COc1ccc(C2=CC3=C(Br)C(=O)C(C)(OC(=O)c4ccco4)C(=O)C3=CO2)cc1 (centres undefined),42
Cc1ccc(N=c2ssnc2Cl)cc1,-51*
CCOC(=O)C1=C(Cc2ccc(F)cc2)C(=O)c2ccccc2C1=O,73
COc1ccc(N=c2ssnc2Cl)cc1,-55*
O=c1cc(O)sc2ccccc12,43
O=C(O)c1ccc(NC2=C(Cl)C(=O)c3ccccc3C2=O)cc1,-131*
COC1=CC(=O)C(C2CC(=O)c3c(O)cc(O)cc3O2)=CC1=O (centres undefined),60
O=C(Nc1ccc2nc(-c3ccco3)c(-c3ccco3)nc2c1)N1CCCCCC1,45
O=c1[nH][nH]c2c(N=Cc3ccccc3O)ccc(F)c12,38
COc1ccc(S(=O)(=O)Nc2ccc(O)c3ccccc23)cc1,46
O=C1/C(=C\c2ccc(-c3ccccc3[N+](=O)[O-])o2)C(c2ccccc2)=NN1c1ccccc1,42
COc1ccc2cc(/C=N/NC(=O)c3c(Cl)cnn3C)c(Cl)nc2c1,-75*
COc1cc(N=c2ssnc2Cl)cc(OC)c1OC,-100*
